High-throughput results from PubChem.
The list is not random: actives were taken first. Their share in the collection is about 3%.
TRPC6 inhibitor: mouse TRPC6 channel inhibition. Q61143. HEK293-TRPC6, membrane potential dye, ACh-evoked depolarization; active compounds read low. B-score at 10 µM. 1.1% of 310,000 active;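 active = B-score under library mean minus 3 SD, initial fluorescence not abnormally high, positive integrated signal ratio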;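 note: B-score derived from integrated fluorescence ratio over the kinetic read; more negative B-score means stronger inhibition of depolarization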
Target sequence (Q61143 whole entry, looked up): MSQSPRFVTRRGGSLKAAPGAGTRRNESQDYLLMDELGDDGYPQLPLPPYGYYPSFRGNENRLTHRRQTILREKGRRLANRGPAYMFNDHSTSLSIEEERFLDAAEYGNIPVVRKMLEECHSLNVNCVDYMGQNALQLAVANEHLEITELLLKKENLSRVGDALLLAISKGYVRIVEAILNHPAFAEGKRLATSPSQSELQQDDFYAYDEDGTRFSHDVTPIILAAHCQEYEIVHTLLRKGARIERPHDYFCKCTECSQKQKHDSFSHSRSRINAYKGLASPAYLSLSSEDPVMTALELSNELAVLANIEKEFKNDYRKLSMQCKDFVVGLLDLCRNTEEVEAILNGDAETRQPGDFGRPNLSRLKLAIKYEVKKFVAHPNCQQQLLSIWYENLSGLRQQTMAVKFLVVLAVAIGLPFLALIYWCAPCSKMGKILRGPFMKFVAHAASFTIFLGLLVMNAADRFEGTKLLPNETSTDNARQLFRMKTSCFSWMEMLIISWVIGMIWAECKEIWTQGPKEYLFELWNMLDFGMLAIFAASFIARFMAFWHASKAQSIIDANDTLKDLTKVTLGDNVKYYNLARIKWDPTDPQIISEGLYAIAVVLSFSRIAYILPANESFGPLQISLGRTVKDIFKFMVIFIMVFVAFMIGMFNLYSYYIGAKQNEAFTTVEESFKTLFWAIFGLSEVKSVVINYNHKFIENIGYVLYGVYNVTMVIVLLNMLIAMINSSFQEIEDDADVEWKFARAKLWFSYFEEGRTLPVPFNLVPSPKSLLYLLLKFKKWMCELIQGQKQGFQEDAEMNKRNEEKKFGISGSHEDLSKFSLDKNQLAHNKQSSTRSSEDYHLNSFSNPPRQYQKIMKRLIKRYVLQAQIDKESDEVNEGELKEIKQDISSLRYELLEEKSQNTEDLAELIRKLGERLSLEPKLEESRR
TRPC4 agonist: TRPC4 (mouse) channel activation; Q9QUQ5; HEK293 TRPC4beta/mu-opioid, Fluo4 calcium fluorescence; active compounds read high; B-score at 10 µM; 0.49% of 310,000 active;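 active = B-score above 5 SD of library B-scores, and initial fluorescence ratio not above library mean plus 5 SD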;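 note: positive B-score marks a calcium rise read as TRPC4 activation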
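Material: TRPC4beta and mu-opioid receptor HEK293 stable cells | Incubation: 45 min room-temperature Fluo4 loading, 110 s read | Detection: Kinetic Fluo4 calcium fluorescence | Measure: Integrated baseline-normalised fluorescence ratio, converted to per-well B score | Benchmarks: Low control buffer alone, high control maximal DAMGO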
TRPC4 inh: inhibitors of mouse TRPC4 channel. 0.39% of 300,000 active. HEK293 TRPC4beta/mu-opioid, DAMGO-evoked Fluo4 calcium flux; active compounds read low. B-score at 10 µM. Q9QUQ5;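 active = B-score over 3 SD under the library average, no early fluorescence shift, positive overall ratio signal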
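Assay system – HEK293 line stably carrying TRPC4beta and mu-opioid receptor · Doses – single dose · Detection – Fluo4 calcium-dye fluorescence, kinetic read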
TRPC4 potent: allosterically enhances the mouse TRPC4 cation channel; Q9QUQ5; 0.42% of 310,000 active; B-score at 10 µM; HEK293 TRPC4beta/mu-opioid, DAMGO EC20, Fluo-4 Ca2+ flux; active compounds read high;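 active = B-score of calcium response area above 5 SD of library B-scores, with initial fluorescence ratio within 5 SD of library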
Kir21 inh: Kir2.1 (mouse) channel inhibition; B-score at 10 µM; P35561; HEK293-Kir2.1, FluxOR thallium flux fluorescence; active compounds read low; AID 1672; 0.85% of 310,000 active;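 active = fluorescence ratio B-score at or below minus 3 SD of library scores, with starting-brightness B-score within 2 SD, cut at about -4.2 in these data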;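 note: channel flux triggered by added potassium and thallium sulfate stimulus; B-score of peak minus minimum fluorescence over baseline after thallium stimulus; more negative B-score means stronger Kir2.1 block with less thallium influx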
TRPC6 act: activates the mouse TRPC6 cation channel; HEK293-TRPC6 membrane potential dye fluorescence; active compounds read high; B-score at 10 µM; 0.13% of 310,000 active; AID 2550;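 active = B-score of the integrated fluorescence ratio above library mean plus 3 SD, and starting fluorescence ratio within library mean plus 5 SD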;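 note: higher score means more depolarization so channel activation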
TRPC4 sel inh 2: second check of whether TRPC6 inhibitors also affect mouse TRPC4; inhibition, % at 10 µM; HEK293 TRPC4/MOR, membrane potential dye fluorescence; channel activated by saturating DAMGO dose; shares compounds with TRPC6 inhibitor; 42% of 920 active;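 active = compounds whose fluorescence signal differed from control wells by over 3 SD, either direction, in both duplicate plates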
TRPC4 spec: selectivity of TRPC6 inhibitors: effect on mouse TRPC4. shares compounds with TRPC6 inhibitor. HEK293 TRPC4/mu-opioid, membrane potential fluorescence. activity change, negative = inhibition, % at 10 µM. 61% of 920 active. AID 2777;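 active = rise or fall in signal beyond 3 SD of buffer-only wells in both replicate plates, either sign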;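 note: integrated kinetic ratio of fluorescence range over baseline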
HEK293 MPD ctr 2-1: second check of TRPC6 inhibitor effects in parental HEK293 cells. shares compounds with TRPC6 inhibitor. AID 2779. parental HEK293 membrane potential dye fluorescence; maximal acetylcholine challenge after compound addition. 31% of 920 active. signal change vs control, % at 10 µM;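 active = membrane potential signal moving either way by over 3 SD of the maximum-effect control, in both duplicate plates, meaning non-specific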
HEK293 MPD ctr-1: checks TRPC6 inhibitor effects in parental HEK293 cells; shares compounds with TRPC6 inhibitor; parental HEK293 membrane potential dye fluorescence; membrane potential signal change, % at 10 µM; 60% of 920 active;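 active = membrane potential signal shifting up or down by more than 3 SD of buffer-only wells, on both duplicate plates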
HEK293 MPD ctr-2: checks TRPC6 modulator effects in parental HEK293 cells; 51% of 2,400 active; membrane potential signal change, % at 10 µM; AID 488924; membrane potential dye fluorescence; shares compounds with TRPC6 inhibitor;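 active = membrane potential signal moves up or down beyond 5 SD from buffer-only wells, on both duplicate plates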
HEK293 MPD ctr 2-2: second counter-screen for TRPC6 modulators: effect in parental HEK293 cells | shares compounds with TRPC6 inhibitor | 14% of 2,400 active | membrane potential dye fluorescence; after compound, maximal acetylcholine stimulation | inhibition, % at 10 µM | AID 488926;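 active = membrane potential signal drops by more than 5 SD from the mean control signal, in both duplicate plates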
TRPC4/MOR mod: selectivity of TRPC6 modulators against mouse TRPC4 | shares compounds with TRPC6 inhibitor | HEK293 TRPC4/mu-opioid, membrane potential fluorescence | percent change from control (negative = decrease, positive = increase), % at 10 µM | 69% of 2,400 active | AID 488927;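 active = membrane potential signal moved up or down beyond 5 SD of buffer control wells, in both duplicate plates, actives on both sides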
TRPC4 ctr inh 2: mouse TRPC4 off-target activity of TRPC6 modulators, second screen; shares compounds with TRPC6 inhibitor; HEK293 TRPC4/mu-opioid, membrane potential dye fluorescence; stimulated with maximal-effect DAMGO; 55% of 2,400 active; inhibition, % at 10 µM;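 active = drop in membrane potential signal beyond 5 SD of the control wells in both duplicate plates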;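 note: TRPC4 counter screen for TRPC6 hits run under conditions tuned for TRPC6 not TRPC4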
TRPC6 block conf: mouse TRPC6 inhibitor confirmation. shares compounds with TRPC6 inhibitor. HEK293-TRPC6, membrane potential dye, ACh-evoked depolarization. inhibition, % at 10 µM. 43% of 3,300 active. AID 488960;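 active = fluorescence ratio falls more than 5 SD below the full-stimulation control mean, in both duplicate runs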;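 note: integrated fluorescence ratio of peak minus minimum over baseline after agonist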
TRPC6 act conf: confirmation of mouse TRPC6 activators; AID 488961; shares compounds with TRPC6 inhibitor; 11% of 2,800 active; HEK293-TRPC6 membrane potential dye fluorescence, FDSS; activation, % at 10 µM;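 active = ratio signal rise beyond 5 SD above unstimulated control wells' mean, seen in both duplicate runs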
A number is an active result; n = inactive; x = not tested or not shown.

SMILES	TRPC6 inhibitor	TRPC4 agonist	TRPC4 inh	TRPC4 potent	Kir21 inh	TRPC6 act	HEK293 MPD ctr-2	HEK293 MPD ctr 2-2	TRPC4/MOR mod	TRPC4 ctr inh 2	TRPC6 block conf	TRPC6 act conf	others
CCOC(=O)c1cnc2c(C(=O)OC)cccc2c1NCCN1CCOCC1	-5	n	n	n	n	n	137.0%	n	20.5%	47.0%	48.0%	x
COc1ccc(C(C(=O)NC2CCCC2)N(CC2CCCO2)C(=O)Cn2nnc(-c3ccc(C)o3)n2)cc1 (stereo not drawn)	-6.2	n	n	n	n	n	n	n	n	n	n	n
CC(C)Oc1ccc(CC2CCC(=O)N(C)C2=O)cc1 (stereo not drawn)	n	n	n	n	n	n	x	x	x	x	x	x
COc1ccc(C(=O)Nc2nnc(SCC(=O)NC3CC3)s2)cc1	n	n	n	n	n	n	x	x	x	x	x	x
CN(C)S(=O)(=O)c1ccc(Cl)c(C(=O)NC2=NCCS2)c1	n	n	n	n	n	n	x	x	x	x	x	x
Cc1cccn2c(CNC3CCCc4ccccc43)c(C(=O)N3CCCCC3)nc12 (stereo not drawn)	-7.98	n	n	n	n	n	420.0%	75.0%	92.5%	55.0%	74.0%	x
CCNC(=O)CON=C1c2ccccc2-c2ccccc21	n	n	n	n	n	n	x	x	x	x	x	x
COCCNC(=O)c1ccc2c(Cl)c3c(nc2c1)CCC3	n	n	n	n	n	n	x	x	x	x	x	x
CC(C)Cc1ccc(C(C)C(=O)O)cc1 (stereo not drawn)	n	n	n	n	n	n	x	x	x	x	x	x
COc1cccc(NC(=O)CN2C(=O)COc3ccc(S(=O)(=O)N4CCCCCC4)cc32)c1	n	n	n	n	n	n	x	x	x	x	x	x
Cc1ccn2c(Nc3ccccc3C)c(-c3cccnc3)nc2c1	-5.7	n	n	n	n	n	-166.0%	n	-32.5%	77.0%	46.5%	n
Cc1cc(N2CCN(C)CC2)nc2ccc(NC(=O)c3ccc(Br)o3)cc12	-6.3	n	n	n	n	n	-100%	n	n	80%	67%	n
CCc1cc(CNC(=O)C2CCC(=O)N(CCc3cccc(F)c3)C2)on1 (stereo not drawn)	n	n	n	n	n	n	x	x	x	x	x	x
O=C(NCC1CCCO1)C1CCN(C2CCN(C3CCCCCC3)CC2)CC1 (stereo not drawn)	n	n	n	n	n	n	x	x	x	x	x	x
CCC(C)(C)NC(=O)C(c1cccc(OC)c1OC)N(CCOC)C(=O)CCC(=O)Nc1cc(C)on1 (stereo not drawn)	n	n	n	n	n	n	x	x	x	x	x	x
Cc1nc2ccccc2n1CCCOc1ccccc1	n	n	n	n	n	n	x	x	x	x	x	x
C=CCC1(CC=C)CCCN1C(=O)c1cc(COc2ccccc2SC)on1	n	n	n	n	n	n	x	x	x	x	x	x
c1ccc(SCCN2CCc3ccccc3C2)cc1	n	n	n	n	n	n	x	x	x	x	x	x
COc1ccc(C(=O)N2CCCC2(C#N)c2ccccc2)cc1[N+](=O)[O-] (stereo not drawn)	-7.6	n	n	n	n	n	x	x	x	x	n	n	TRPC4 sel inh 2=n;TRPC4 spec=0.7%;HEK293 MPD ctr 2-1=n;HEK293 MPD ctr-1=n
COC(=O)COc1ccc(S(=O)(=O)N2CCCCC2)cc1[N+](=O)[O-]	-5.31	n	n	n	n	n	n	n	n	44.0%	n	n
COc1ccc(C(C)=O)cc1CSc1nnc2c(Cl)cc(Cl)cn12	-7	n	n	n	n	n	-342%	65%	-68%	72%	64%	n
O=C(Nc1ccccc1C(=O)Nc1nnc(C(F)(F)F)s1)c1ccccc1	-7	n	n	n	n	n	x	x	x	x	84%	n	TRPC4 sel inh 2=n;TRPC4 spec=16%;HEK293 MPD ctr 2-1=n;HEK293 MPD ctr-1=11%
CC(=O)N(Cc1ccc(F)cc1)c1cccc(C)c1C	n	n	n	n	n	n	x	x	x	x	x	x
Cc1cc(Cl)ccc1C(=O)C1CCCN(C(=O)c2cc(C(C)C)no2)C1 (stereo not drawn)	-6.2	n	n	n	n	n	98%	n	20%	n	48%	x
COc1ccc(NC(=O)Cc2nnc(SCC(=O)NC3CCCC3)n2C)cc1	n	n	n	n	n	n	x	x	x	x	x	x
SMILES	TRPC6 inhibitor	TRPC4 agonist	TRPC4 inh	TRPC4 potent	Kir21 inh	TRPC6 act	HEK293 MPD ctr-2	HEK293 MPD ctr 2-2	TRPC4/MOR mod	TRPC4 ctr inh 2	TRPC6 block conf	TRPC6 act conf	others
CN1CCN(c2nc(-c3cccnc3)nc3ccccc23)CC1	-8.1	n	n	n	n	n	-320%	69%	-57%	66%	56%	n
CC1CCCc2sc3ncn(N)c(=N)c3c21 (stereo not drawn)	n	n	n	n	n	n	x	x	x	x	x	x
C=CCC1(C)C(=O)N(c2ccccc2)c2ccccc21 (stereo not drawn)	n	n	n	n	n	n	x	x	x	x	x	x
CCOC(=O)/C(=C/c1ccc(N2CCC(c3ccccc3)=N2)cc1)C(C)=O	n	n	n	n	n	14	582%	n	51%	n	n	43%
CC(C(=O)Nc1cccc(S(=O)(=O)N2CCOCC2)c1)N1CCN(C)CC1 (stereo not drawn)	n	n	n	n	n	n	x	x	x	x	x	x
Cc1cccc(CC(=O)NCCN2CCCCC2)c1	n	n	n	n	n	n	x	x	x	x	x	x
CNC(=O)c1ccc(Nc2nnc(C)c3ccccc23)cc1	-5.5	n	n	n	n	n	-99%	n	n	n	n	n
NCCCCCc1nnc(SC/C=C/c2ccccc2)o1	-5.55	n	n	n	n	n	101.5%	n	17.5%	n	n	x
CCOC(=O)N1CCC(NC(=O)Cc2ccccc2)CC1	n	n	n	n	n	n	x	x	x	x	x	x
COc1ccc(/C(C)=N/NC(=O)CNC(=O)c2cccnc2)c(OC)c1	n	n	n	n	n	n	x	x	x	x	x	x
CCN(CC)CCSc1nnc2c3cc(F)ccc3n(Cc3ccccc3)c2n1	-5.86	n	n	n	n	n	-78.0%	n	n	77.5%	n	n
